The M2OR odorant receptor database

Columns and labels:
Conditions in all cases: stereoisomer not certain
UniProt Q8VG27 = target: T1, UniProt Q8VG27
T1 sequence (whole entry): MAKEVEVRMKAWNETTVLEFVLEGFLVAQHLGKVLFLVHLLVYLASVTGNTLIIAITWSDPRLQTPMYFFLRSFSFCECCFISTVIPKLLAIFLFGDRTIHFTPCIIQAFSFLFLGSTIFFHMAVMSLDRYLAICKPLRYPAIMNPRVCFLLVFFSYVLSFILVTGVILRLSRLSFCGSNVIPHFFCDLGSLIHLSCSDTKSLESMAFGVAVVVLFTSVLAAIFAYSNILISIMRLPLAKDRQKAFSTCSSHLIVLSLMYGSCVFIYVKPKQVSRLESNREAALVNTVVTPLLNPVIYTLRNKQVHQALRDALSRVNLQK
Summary of the method: (§1)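 Each entry records the cell line, G-protein, co-transfected protein and tags used. Methods varied with the source, often transient luciferase assays in mammalian cell lines. A receptor–molecule pair is called responsive (active) if the original authors judged its signal statistically different from baseline and non-responsive (inactive) otherwise.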

UniProt Q8VG28 = target: UniProt Q8VG28
Summary of the method: as §1

UniProt Q8VG53 = target: T2, UniProt Q8VG53
T2 sequence (whole entry): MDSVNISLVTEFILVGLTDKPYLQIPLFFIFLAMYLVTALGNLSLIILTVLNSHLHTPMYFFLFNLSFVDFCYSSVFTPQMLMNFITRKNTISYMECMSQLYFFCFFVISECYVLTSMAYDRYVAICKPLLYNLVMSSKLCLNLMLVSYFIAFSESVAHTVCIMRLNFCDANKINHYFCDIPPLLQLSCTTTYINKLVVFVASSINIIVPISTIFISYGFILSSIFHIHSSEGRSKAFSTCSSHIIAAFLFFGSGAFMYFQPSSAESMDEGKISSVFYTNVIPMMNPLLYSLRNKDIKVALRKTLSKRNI
Summary of the method: as §1

UniProt Q8VG64 = target: T3, UniProt Q8VG64
T3 sequence (whole entry): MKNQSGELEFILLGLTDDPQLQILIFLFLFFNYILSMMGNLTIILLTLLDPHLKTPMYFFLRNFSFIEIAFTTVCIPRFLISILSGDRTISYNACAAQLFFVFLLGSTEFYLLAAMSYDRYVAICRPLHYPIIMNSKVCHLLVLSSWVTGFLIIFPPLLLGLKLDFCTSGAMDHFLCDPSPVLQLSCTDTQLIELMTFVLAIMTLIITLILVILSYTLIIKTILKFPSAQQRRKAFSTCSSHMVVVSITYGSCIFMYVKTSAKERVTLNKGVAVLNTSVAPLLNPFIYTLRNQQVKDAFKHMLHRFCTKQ
Summary of the method: as §1

UniProt Q8VGB9 = target: T4, UniProt Q8VGB9
T4 sequence (whole entry): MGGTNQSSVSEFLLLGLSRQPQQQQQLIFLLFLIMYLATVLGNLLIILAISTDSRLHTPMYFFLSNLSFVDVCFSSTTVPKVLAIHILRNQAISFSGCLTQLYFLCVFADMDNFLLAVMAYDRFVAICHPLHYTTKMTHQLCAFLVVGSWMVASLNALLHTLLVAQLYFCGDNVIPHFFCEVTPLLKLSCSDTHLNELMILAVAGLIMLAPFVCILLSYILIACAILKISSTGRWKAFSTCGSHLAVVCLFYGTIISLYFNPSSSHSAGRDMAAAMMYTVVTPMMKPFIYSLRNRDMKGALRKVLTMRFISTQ
Summary of the method: as §1

UniProt Q8VGC6 = target: T5, UniProt Q8VGC6
T5 sequence (whole entry): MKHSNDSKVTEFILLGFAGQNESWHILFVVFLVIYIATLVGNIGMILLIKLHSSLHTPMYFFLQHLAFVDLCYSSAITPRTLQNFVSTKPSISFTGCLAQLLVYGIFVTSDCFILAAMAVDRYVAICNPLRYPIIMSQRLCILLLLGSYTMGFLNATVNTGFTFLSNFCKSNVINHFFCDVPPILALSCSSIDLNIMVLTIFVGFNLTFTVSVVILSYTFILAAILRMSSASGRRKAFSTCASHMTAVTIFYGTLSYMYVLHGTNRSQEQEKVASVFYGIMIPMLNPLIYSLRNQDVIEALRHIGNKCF
Summary of the method: as §1

UniProt Q8VGJ3 = target: T6, UniProt Q8VGJ3
T6 sequence (whole entry): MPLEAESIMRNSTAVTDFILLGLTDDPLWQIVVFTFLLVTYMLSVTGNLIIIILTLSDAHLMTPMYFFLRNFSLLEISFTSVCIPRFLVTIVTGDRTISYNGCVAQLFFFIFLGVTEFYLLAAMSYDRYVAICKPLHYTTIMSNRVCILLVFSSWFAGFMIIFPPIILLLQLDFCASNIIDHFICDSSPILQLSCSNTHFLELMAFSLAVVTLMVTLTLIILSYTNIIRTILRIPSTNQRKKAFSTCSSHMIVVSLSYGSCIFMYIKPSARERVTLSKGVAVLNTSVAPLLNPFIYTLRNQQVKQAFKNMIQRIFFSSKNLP
Summary of the method: as §1

UniProt Q8VGL0 = target: T7, UniProt Q8VGL0
T7 sequence (whole entry): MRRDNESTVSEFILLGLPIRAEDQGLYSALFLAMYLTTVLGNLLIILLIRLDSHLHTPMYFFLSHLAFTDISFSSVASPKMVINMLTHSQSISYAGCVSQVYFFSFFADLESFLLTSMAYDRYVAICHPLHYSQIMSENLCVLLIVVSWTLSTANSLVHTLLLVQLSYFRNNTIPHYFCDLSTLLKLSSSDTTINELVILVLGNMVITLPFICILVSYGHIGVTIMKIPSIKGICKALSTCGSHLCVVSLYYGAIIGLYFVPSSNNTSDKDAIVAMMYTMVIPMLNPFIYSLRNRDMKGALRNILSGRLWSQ
Summary of the method: as §1

UniProt Q8VG49 = target: T8, UniProt Q8VG49
T8 sequence (whole entry): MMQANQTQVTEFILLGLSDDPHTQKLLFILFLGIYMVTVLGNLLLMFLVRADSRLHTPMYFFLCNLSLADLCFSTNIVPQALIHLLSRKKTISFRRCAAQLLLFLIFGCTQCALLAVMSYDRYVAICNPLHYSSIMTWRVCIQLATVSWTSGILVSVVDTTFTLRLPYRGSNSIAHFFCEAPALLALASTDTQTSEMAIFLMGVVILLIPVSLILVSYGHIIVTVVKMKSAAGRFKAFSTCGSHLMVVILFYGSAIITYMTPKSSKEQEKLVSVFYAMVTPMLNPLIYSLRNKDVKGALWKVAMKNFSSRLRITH
Summary of the method: as §1

UniProt Q8VG77 = target: T9, UniProt Q8VG77
T9 sequence (whole entry): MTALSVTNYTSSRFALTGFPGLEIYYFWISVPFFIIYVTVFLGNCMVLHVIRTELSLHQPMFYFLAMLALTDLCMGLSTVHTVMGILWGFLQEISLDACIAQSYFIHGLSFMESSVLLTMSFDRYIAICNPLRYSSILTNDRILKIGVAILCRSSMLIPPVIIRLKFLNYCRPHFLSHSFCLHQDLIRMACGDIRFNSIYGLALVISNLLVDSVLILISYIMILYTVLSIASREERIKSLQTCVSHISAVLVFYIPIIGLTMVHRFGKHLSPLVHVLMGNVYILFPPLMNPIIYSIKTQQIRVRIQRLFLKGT
Summary of the method: as §1

UniProt Q8VG96 = target: T10, UniProt Q8VG96
T10 sequence (whole entry): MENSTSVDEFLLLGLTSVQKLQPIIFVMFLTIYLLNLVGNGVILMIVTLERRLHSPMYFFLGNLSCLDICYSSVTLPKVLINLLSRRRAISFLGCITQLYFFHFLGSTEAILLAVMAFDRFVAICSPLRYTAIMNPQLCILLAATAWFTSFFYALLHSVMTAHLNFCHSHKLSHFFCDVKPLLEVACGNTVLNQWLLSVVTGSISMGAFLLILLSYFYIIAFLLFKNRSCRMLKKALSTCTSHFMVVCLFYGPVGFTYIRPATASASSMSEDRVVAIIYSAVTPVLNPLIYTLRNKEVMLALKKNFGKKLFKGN
Summary of the method: as §1

UniProt Q8VGD7 = target: T11, UniProt Q8VGD7
T11 sequence (whole entry): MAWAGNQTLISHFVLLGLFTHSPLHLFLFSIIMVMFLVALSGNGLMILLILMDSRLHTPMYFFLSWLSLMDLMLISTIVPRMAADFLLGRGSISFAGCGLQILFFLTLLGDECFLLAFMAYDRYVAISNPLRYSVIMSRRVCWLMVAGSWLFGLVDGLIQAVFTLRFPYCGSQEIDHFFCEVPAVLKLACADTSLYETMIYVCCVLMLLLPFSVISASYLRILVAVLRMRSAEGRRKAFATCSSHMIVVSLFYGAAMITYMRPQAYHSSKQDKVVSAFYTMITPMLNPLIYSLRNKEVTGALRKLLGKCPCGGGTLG
Summary of the method: as §1

UniProt Q8VGH1 = target: T12, UniProt Q8VGH1
T12 sequence (whole entry): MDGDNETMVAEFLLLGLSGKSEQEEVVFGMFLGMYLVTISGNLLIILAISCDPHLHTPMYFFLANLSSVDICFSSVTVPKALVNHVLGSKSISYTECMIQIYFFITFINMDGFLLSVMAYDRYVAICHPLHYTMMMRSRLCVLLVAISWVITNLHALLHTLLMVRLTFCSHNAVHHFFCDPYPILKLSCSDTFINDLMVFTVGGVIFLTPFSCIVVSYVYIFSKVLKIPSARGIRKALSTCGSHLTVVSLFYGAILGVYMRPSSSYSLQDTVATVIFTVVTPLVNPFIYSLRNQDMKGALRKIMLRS
Summary of the method: as §1

UniProt Q8VGJ1 = target: T13, UniProt Q8VGJ1
T13 sequence (whole entry): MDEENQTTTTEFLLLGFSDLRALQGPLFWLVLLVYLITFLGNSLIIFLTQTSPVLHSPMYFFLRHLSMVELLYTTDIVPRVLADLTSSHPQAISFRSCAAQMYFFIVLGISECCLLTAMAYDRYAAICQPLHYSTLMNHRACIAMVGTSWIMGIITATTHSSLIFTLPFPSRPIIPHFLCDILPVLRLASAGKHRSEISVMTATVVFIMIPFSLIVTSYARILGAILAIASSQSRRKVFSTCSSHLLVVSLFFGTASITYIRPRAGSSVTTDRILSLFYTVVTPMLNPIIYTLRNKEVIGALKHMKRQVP
Summary of the method: as §1

UniProt Q8VGJ5 = target: T14, UniProt Q8VGJ5
T14 sequence (whole entry): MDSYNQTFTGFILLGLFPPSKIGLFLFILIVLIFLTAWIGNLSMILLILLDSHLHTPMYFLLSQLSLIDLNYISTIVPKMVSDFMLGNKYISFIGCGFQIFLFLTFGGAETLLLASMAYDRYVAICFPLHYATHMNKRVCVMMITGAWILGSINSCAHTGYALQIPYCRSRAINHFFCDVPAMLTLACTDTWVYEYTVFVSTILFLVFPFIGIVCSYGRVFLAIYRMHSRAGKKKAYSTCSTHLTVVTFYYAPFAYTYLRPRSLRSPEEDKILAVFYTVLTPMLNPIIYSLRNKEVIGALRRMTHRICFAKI
Summary of the method: as §1

UniProt Q8VGL7 = target: T15, UniProt Q8VGL7
T15 sequence (whole entry): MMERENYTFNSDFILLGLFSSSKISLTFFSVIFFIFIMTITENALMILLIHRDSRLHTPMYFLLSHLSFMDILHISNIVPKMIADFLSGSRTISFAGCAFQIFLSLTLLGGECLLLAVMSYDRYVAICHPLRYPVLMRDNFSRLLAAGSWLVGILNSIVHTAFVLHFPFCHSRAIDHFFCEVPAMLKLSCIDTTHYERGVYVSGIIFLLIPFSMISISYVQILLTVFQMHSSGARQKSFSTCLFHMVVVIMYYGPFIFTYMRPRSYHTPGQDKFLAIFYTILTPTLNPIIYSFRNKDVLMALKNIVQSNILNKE
Summary of the method: as §1

Sequence of UniProt Q8VG28 (Q8VG28 as listed by the source): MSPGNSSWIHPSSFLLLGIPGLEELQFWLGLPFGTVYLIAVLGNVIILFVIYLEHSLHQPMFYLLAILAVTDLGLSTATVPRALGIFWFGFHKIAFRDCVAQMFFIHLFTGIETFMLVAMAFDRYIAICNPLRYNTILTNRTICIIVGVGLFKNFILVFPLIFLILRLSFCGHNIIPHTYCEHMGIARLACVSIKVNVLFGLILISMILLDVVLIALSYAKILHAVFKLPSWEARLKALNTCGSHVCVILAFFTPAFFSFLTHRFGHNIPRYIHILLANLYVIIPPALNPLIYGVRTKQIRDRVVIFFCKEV

SMILES	odorant receptor agonist call (UniProt Q8VG27)	odorant receptor agonist call (UniProt Q8VG28)	odorant receptor agonist call (UniProt Q8VG53)	odorant receptor agonist call (UniProt Q8VG64)	odorant receptor agonist call (UniProt Q8VGB9)	odorant receptor agonist call (UniProt Q8VGC6)	odorant receptor agonist call (UniProt Q8VGJ3)	odorant receptor agonist call (UniProt Q8VGL0)	odorant receptor agonist call (UniProt Q8VG49)	odorant receptor agonist call (UniProt Q8VG77)	odorant receptor agonist call (UniProt Q8VG96)	odorant receptor agonist call (UniProt Q8VGD7)	odorant receptor agonist call (UniProt Q8VGH1)	odorant receptor agonist call (UniProt Q8VGJ1)	odorant receptor agonist call (UniProt Q8VGJ5)	odorant receptor agonist call (UniProt Q8VGL7)
CCCCC=O	inactive	inactive	inactive	inactive	inactive	inactive	inactive	inactive								
O=C1Cc2ccccc2O1	inactive		inactive	inactive	inactive	inactive	inactive	inactive	inactive	inactive	inactive	inactive	inactive	inactive	inactive	inactive
CCCCCCCCC(=O)O	inactive		inactive	inactive	inactive	active	inactive	inactive	active	inactive	inactive	inactive	inactive	inactive	inactive	inactive
CCCCCCCCO	inactive	inactive	inactive	inactive	inactive	active	inactive	inactive	inactive	inactive	inactive	inactive	inactive	inactive	inactive	inactive
CCC(=O)O	inactive		inactive	inactive	inactive	inactive	inactive	inactive	inactive	inactive	inactive	inactive	inactive	inactive	inactive	inactive
